Data on six compounds can be found in ChEMBL document CHEMBL1132728, “Inhibition of Escherichia coli glucosamine synthetase by novel electrophilic analogues of glutamine--comparison with 6-diazo-5-oxo-norleucine” (Bioorg Med Chem Lett, 2000).

Experiment [1] has as its system Escherichia coli. Description: Limiting rate constant for inactivation of Escherichia coli glucosamine synthetase was determined. In outline:
(§1)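 E. coli glucosamine synthetase was preincubated 15 min at 37 °C in 100 mM potassium phosphate, pH 7.5, with 10 mM fructose-6-phosphate and 50 mM KCl, then inhibitor was added. Timed aliquots were diluted 40-fold into the same buffer with 6 mM L-glutamine, and residual activity was read by colorimetric glutamate assay. The ln(residual activity)-versus-time plot gave t1/2, and kobs = ln2/t1/2. kobs versus [I] was fitted by Kitz–Wilson to give k+2 and Ki.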

Experiment [2] is described as follows: Steady-state inactivation rate constant for inactivation of Escherichia coli glucosamine synthetase was determined. In outline:
as §1

Experiment [3] is described as follows: Second order rate constant ([…]) was determined. In outline: as §1
Experiment [4] can be described thus: Second order rate constant ([…]) with Escherichia coli glucosamine synthetase. The essentials:
as §1

Experiment [5] deals with Escherichia coli. Description: Limiting rate constant for inactivation of Escherichia coli glucosamine synthetase was determined; No inhibition at 200 uM.
The nature of experiment [6]: Steady-state inactivation rate constant for inactivation of Escherichia coli glucosamine synthetase was determined; No inhibition at 200 uM.
Experiment [7] in a line: Second order rate constant ([…]) was determined; No inhibition at 200 uM.

In turn, `CC(=[N+]=[N-])C(=O)CC[C@H](N)C(=O)O` registered a K+2 in the experiment on Escherichia coli [1] of 0.02 min⁻¹. Besides, the Ki in experiment [2] came out at 1100 nM. The compound further registered a K+2/Ki in experiment [3] of 333 M⁻¹ s⁻¹.
In the experiment on Escherichia coli [1], `C[S+](C)CC(=O)CC[C@H](N)C(=O)O` had a K+2 of 0.12 min⁻¹. Besides, the Ki in experiment [2] worked out at 370 nM. In addition, in experiment [3], the K+2/Ki is 5330 M⁻¹ s⁻¹.
In the experiment with Escherichia coli [1], `N[C@@H](CCC(=O)CCl)C(=O)O` yielded a K+2 of 0.19 min⁻¹. In addition, the Ki in experiment [2] worked out at 62500 nM. This compound showed a K+2/Ki in experiment [3] of 50 M⁻¹ s⁻¹.
The like results for `N[C@@H](CCC(=O)CBr)C(=O)O` were, in that order, 0.4 min⁻¹, 2700 nM and 2500 M⁻¹ s⁻¹.
`[N-]=[N+]=CC(=O)CC[C@H](N)C(=O)O` [6-DIAZO-5-OXO-L-NORLEUCINE] returned a K+2 with Escherichia coli [1] of 0.7 min⁻¹. In experiment [2], this compound returned a Ki of 9500 nM. The compound further showed a K+2/Ki in experiment [4] of 1170 M⁻¹ s⁻¹.
Take `N#CCC[C@H](N)C(=O)O`: in the experiment with Escherichia coli [5], the “K+2” value was “No inhibition”. In experiment [6], the Ki entry was “No inhibition”. Further, in experiment [7], the “K+2/Ki” value was “No inhibition”.
